pIC50: −log10 of the molar value. The source made the active and inactive calls. The rule behind the calls is not given here.
Tests used:
Ca-Ski [1] = assay: Antiproliferative activity human CaSki cells after 24 hrs by crystal violet staining; assay type: functional, cell-based
In short: (§1)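 Cells in RPMI-1640 with 5% newborn calf serum, 37 °C, 5% CO2, exponential phase. Seeded at 7500 cells/well and grown 24 h, then exposed over a concentration range in ethanol vehicle; controls got 1% ethanol. After 24 h, crystal violet staining with absorbance at 590 nm. IC50 taken from the decrease in cell population.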

[2] = Antiproliferative activity human ViBo cells after 24 hrs by crystal violet staining; assay type: functional, cell-based; in short: as §1
HeLa [3] = assay: Antiproliferative activity human HeLa cells after 24 hrs by crystal violet staining; assay type: functional, cell-based; in short: as §1
PBMC [4] = assay: Antiproliferative activity human PBMC assessed as proliferating cells at 33.9 uM after 72 hrs using FITC-A staining by flow cytometry; assay type: cell-based
In short: (§2)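 Enriched lymphocytes from one healthy donor: non-adherent cells kept after 1 h at 37 °C. Labelled with CFSE for 15 min at room temperature in the dark, quenched with NCS, washed. Plated at 2 × 10^5 cells/well, unstimulated, PHA-stimulated or treated, with ethanol 1% vehicle control. Five replicates, 72 h at 37 °C. Then 1% formaldehyde fixation and flow cytometry, ≥20,000 events.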

PBMC [5] = assay: Antiproliferative activity human PBMC assessed as non-proliferating cells at 33.9 uM after 72 hrs using FITC-A staining by flow cytometry; assay type: cell-based; in short: as §2
Ca-Ski [6] = assay: Cell cycle arrest at G1-phase in human CaSki cells at 29.5 to 33.9 uM after 24 hrs using propidium iodine staining by flow cytometry; assay type: functional, cell-based
In short: (§3)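 Seeded at 10^5 cells/mL and grown 24 h, then exposed to 33.9 or 29.5 µM. Harvested with versene and fixed/permeabilized in 50% methanol in PBS. Treated with RNase (2.5 U/mL), stained with propidium iodide (0.2 mg/mL), DNA content analysed by G1, S, G2/M and SubG1.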

Ca-Ski [7] = assay: Cell cycle arrest at S-phase in human CaSki cells at 29.5 to 33.9 uM after 24 hrs using propidium iodine staining by flow cytometry; assay type: functional, cell-based; in short: as §3
Ca-Ski [8] = assay: Cell cycle arrest at G2/M-phase in human CaSki cells at 29.5 to 33.9 uM after 24 hrs using propidium iodine staining by flow cytometry; assay type: functional, cell-based; in short: as §3
Ca-Ski [9] = assay: Induction of apoptosis in human CaSki cells assessed as increase in cell nuclei released from broken cell at 29.5 to 33.9 uM after 24 hrs using propidium iodine staining by flow cytometry; assay type: functional, cell-based; in short: as §3
Ca-Ski [10] = assay: Induction of apoptosis in human CaSki cells assessed as decrease in DNA level at 29.5 to 33.9 uM after 24 hrs using propidium iodine staining by flow cytometry; assay type: functional, cell-based; in short: as §3
[11] = Cell cycle arrest at G2/M-phase in human ViBo cells at 29.5 to 33.9 uM after 24 hrs using propidium iodine staining by flow cytometry; assay type: functional, cell-based; in short: as §3
HeLa [12] = assay: Cell cycle arrest at G2/M-phase in human HeLa cells at 29.5 to 33.9 uM after 24 hrs using propidium iodine staining by flow cytometry; assay type: functional, cell-based; in short: as §3
[13] = Cell cycle arrest at S-phase in human ViBo cells at 29.5 to 33.9 uM after 24 hrs using propidium iodine staining by flow cytometry; assay type: functional, cell-based; in short: as §3
HeLa [14] = assay: Cell cycle arrest at S-phase in human HeLa cells at 29.5 to 33.9 uM after 24 hrs using propidium iodine staining by flow cytometry; assay type: functional, cell-based; in short: as §3
Ca-Ski [15] = assay: Cytotoxicity against human CaSki cells assessed as LDH release at IC50 after 24 hrs by spectrophotometry; assay type: functional
[16] = Cytotoxicity against human ViBo cells assessed as LDH release at IC50 after 24 hrs by spectrophotometry; assay type: functional
HeLa [17] = assay: Cytotoxicity against human HeLa cells assessed as LDH release at IC50 after 24 hrs by spectrophotometry; assay type: functional
[18] = Cytotoxicity against human PHA-stimulated lymphocytes assessed as LDH release at 33.9 uM after 72 hrs by spectrophotometry; assay type: cell-based; details: lymphocyte
In short: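 Lymphocytes exposed to compound or ethanol (10 µL/mL); PHA-activated lymphocytes (15 µL/mL) served as control. After 72 h, LDH released into the culture supernatant measured. Mean ± S.D. of three independent experiments with three repetitions.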

Ca-Ski [19] = assay: Induction of apoptosis in human CaSki cells assessed as induction of active caspase-3 expression at 29.5 to 33.9 uM using FITC/DAPI staining by epifluorescence microscopy; assay type: functional, cell-based
In short: (§4)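 Seeded at 5 × 10^4 cells/mL in RPMI-1640 with 5% NCS for 24 h, then treated with 33.9 or 29.5 µM. Formaldehyde fixation 15 min, 0.5% Triton X-100 permeabilization, blocking. Rabbit anti-active caspase-3 (1:50), then FITC goat anti-rabbit (1:200). DAPI counterstain; fluorescence microscopy.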

ViBo [20] = assay: Induction of apoptosis in human ViBo cells assessed as induction of active caspase-3 expression at 29.5 to 33.9 uM using FITC/DAPI staining by epifluorescence microscopy; assay type: functional, cell-based; in short: as §4
HeLa [21] = assay: Induction of apoptosis in human HeLa cells assessed as induction of active caspase-3 expression at 29.5 to 33.9 uM using FITC/DAPI staining by epifluorescence microscopy; assay type: functional, cell-based; in short: as §4
Ca-Ski [22] = assay: Induction of apoptosis in human CaSki cells assessed as DNA fragmentation at IC50 after 24 hrs by TUNEL assay; assay type: functional, cell-based
ViBo [23] = assay: Induction of apoptosis in human ViBo cells assessed as DNA fragmentation at IC50 after 24 hrs by TUNEL assay; assay type: functional, cell-based
HeLa [24] = assay: Induction of apoptosis in human HeLa cells assessed as DNA fragmentation at IC50 after 24 hrs by TUNEL assay; assay type: functional, cell-based

For CC(=O)O[C@H]1CC[C@@]2(C)C(=CC[C@H]3[C@@H]4C[C@H](OC(C)=O)[C@H]([C@H](C)C(=O)CC[C@@H](C)CO)[C@@]4(C)CC[C@@H]32)C1, the pIC50 (Ca-Ski [1]) was 4.33.
With CC(=O)O[C@H]1CC[C@@]2(C)C(=CC[C@H]3[C@@H]4C[C@H](OC(C)=O)[C@H]([C@H](C)C(=O)CC[C@@H](C)CO[C@@H]5O[C@H](CO)[C@@H](O)[C@H](O)[C@H]5O)[C@@]4(C)CC[C@@H]32)C1 the Activity (Ca-Ski [1]) was “Dose-dependent effect”, the pIC50 (Ca-Ski [1]) was 4.47 and the pIC50 [2] was 4.53. The pIC50 (HeLa [3]) was 4.53, the Activity (PBMC [4]) was 72.09% and the Activity (PBMC [5]) was 27.91%. For the same molecule, the Activity (Ca-Ski [6]) was “inactive”, the Activity (Ca-Ski [7]) was “inactive” and the Activity (Ca-Ski [8]) was “inactive”. The Activity (Ca-Ski [9]) was “Active”, the Activity (Ca-Ski [10]) was “Active” and the Activity [11] was “Active”. The Activity (HeLa [12]) was “Active”, the Activity [13] was “Active” and the Activity (HeLa [14]) was “Active”. The Activity (Ca-Ski [15]) was 1%, the Activity [16] was 11% and the Activity (HeLa [17]) was 6%. For the same molecule, the Activity [18] was “Non-toxic”, the Activity (Ca-Ski [19]) was “Active” and the Activity (ViBo [20]) was “Active”. For the same molecule, the Activity (HeLa [21]) was “Active”, the Activity (Ca-Ski [22]) was “Active” and the Activity (ViBo [23]) was “Active”. For the same molecule, the Activity (HeLa [24]) was “Active”.

— ChEMBL document CHEMBL1828573, “Synthesis and biological evaluation of the glycoside (25R)-3β,16β-diacetoxy-22-oxocholest-5-en-26-yl β-d-glucopyranoside: a selective anticancer agent in cervicouterine cell lines” (Eur J Med Chem, 2011)
